DTT redox prof: compounds producing H2O2 with reducing agent – biochemical, NIH compound library profiling, artefact control for MLSCN library redox annotation, primary screen; DTT-dependent redox cycling H2O2, phenol red/HRP absorbance; 100% = 100 µM peroxide control, 0% = buffer; activation, % at 10 µM; 200,000 compounds, 0.03% hits; AID 878;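 active means activation of at least 50% relative to the plate's high and low controls in the primary single-dose screen; inactive means activation below 50%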;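 further: compound incubated with DTT at 0.8 mM final as the reducing agent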
L major viab: reduces viability of Leishmania major promastigotes | resazurin fluorescence viability | inhibition, % at 10 µM | 200,000 compounds, 9% hits | AID 1063;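 further: promastigotes grown with compound for 44 hours at 28 °C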
PfGluPho inh: PfG6PD (Plasmodium falciparum) enzyme inhibition. PfGluPho enzyme, NADPH resazurin-diaphorase fluorescence. inhibition, % at 20 µM. 350,000 compounds, 0.78% hits. AID 504690;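 active means inhibition reaching at least a set limit at 20 µM in the primary screen, cut at about 59% in these data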;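 further: 0% = DMSO wells with substrate and 100% = DMSO wells lacking glucose-6-phosphate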
G6PDH counter: counter-screen for G6PDH assay hits: L. mesenteroides G6PDH inhibition. Purified L. mesenteroides G6PDH, diaphorase/resazurin coupled fluorescence, 45 min. AID 1020. 200,000 compounds, 0.12% hits. inhibition, % at 5 µM
Diaphorase inh: counter-screen for diaphorase-based assays: diaphorase inhibitors and chemical oxidizers | diaphorase resazurin-to-resorufin fluorescence, NADH, 16 min; bacterial (C. kluyveri) enzyme, not human | inhibition, % at 20 µM | AID 1217 | 190,000 compounds, 0.69% hits;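 active means primary screen inhibition at 20 µM above a set limit, cut at about 50% in these data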;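 further: plate controls were DMSO with full reaction for no effect and wells lacking NADH for full effect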
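System: Diaphorase enzyme from Clostridium kluyveri | Amount: Enzyme working solution with 0.14 U/mL diaphorase | Benchmarks: No-NADH positive control and DMSO neutral control | Signal: Fluorescence of resorufin formed from resazurin, Ex 544/Em 590 nm | Schedule: 16-min room-temperature incubation before reading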
Diaph act CS: diaphorase activation or chemical reduction counter-screen | 190,000 compounds, 0.005% hits | activation factor at 20 µM | Diaphorase/resazurin coupled assay, resorufin fluorescence, 16 min; stronger effect = higher value; 1 = vehicle wells, 0 = NADH-free wells;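 active means diaphorase activity raised at least twofold by the compound at 20 µM; inactive means activation factor below 2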
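test system = bacterial diaphorase enzyme (C. kluyveri) | quantity = enzyme 0.07 U/mL final | reagent = NADH substrate 0.114 mM plus resazurin dye 0.1 mM, final | incubation = 16 min enzyme reaction, ambient temperature | buffer or medium = HEPES pH 7.4 buffer with MgCl2 and Tween 20 | signal = fluorescence of resorufin, 544 nm excitation, 590 nm emission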
PfG6PD confirm: PfG6PD inhibition, single-dose confirmed. shares compounds with PfGluPho inh. recombinant PfGluPho, NADPH-diaphorase-resazurin fluorescence. inhibition, % at 20 µM. 2,400 compounds, 34% hits;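 active means inhibition of at least 50% at 20 µM in any single replicate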;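 further: 0% = DMSO with substrate and 100% = DMSO lacking glucose-6-phosphate substrate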
Diaph ctr 10uM: inhibits diaphorase or oxidizes, flagging false PfG6PD hits. shares compounds with PfGluPho inh. AID 504862. diaphorase-coupled resazurin reduction, fluorescence, NADPH 10 uM. inhibition, % at 20 µM. 820 compounds, 39% hits;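 active means average inhibition reaching 50% or more with the compound at 20 µM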;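 further: resorufin red fluorescence formed as diaphorase reduces resazurin using NADPH; 0% = DMSO with enzyme and 100% = DMSO without enzyme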
Diaphorase 30uM: diaphorase inhibition or oxidation at 30 uM NADPH | Diaphorase/resazurin coupled assay, resorufin fluorescence | inhibition, % at 20 µM | shares compounds with PfGluPho inh | 820 compounds, 29% hits;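 active means inhibition averaging 50% or more, tested at 20 µM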;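 further: 0% = DMSO with enzyme and 100% = DMSO wells lacking diaphorase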
* hit, by the source's call. This excerpt belongs to a sample that is enriched for hits. Unless noted, no stated cut-off is given here; in the data, active means inhibition above about 50%; inactive means the rest.

`CC1=CC(C)(C)NC(=S)N1c1cccc2ccccc12` gave DTT redox prof -2.1, L major viab 15.3, PfGluPho inh 20.8, G6PDH counter 0.9, Diaphorase inh 8.1 and Diaph act CS 0.9.
`COCCN(C)Cc1cn(-c2ccc(F)cc2F)nc1-c1ccccc1C` gave DTT redox prof -0.6, L major viab 11.2, PfGluPho inh 5.6, G6PDH counter 17.2, Diaphorase inh -10.0 and Diaph act CS 1.1.
For CCOC(=O)C1(CCOc2ccccc2)CCN(Cc2ccccc2O)CC1 the results were PfGluPho inh -3.6.
`CC1(C)CC2(CC(c3ccccc3F)c3ccc(O)c(O)c3O2)NC(=S)N1` (stereo not given) gave DTT redox prof -0.4, L major viab -2.6, PfGluPho inh 66.1*, G6PDH counter 29.3, Diaphorase inh 67.7*, Diaph act CS 0.3, PfG6PD confirm 70.3*, Diaph ctr 10uM 23.4 and Diaphorase 30uM 13.4.
For CCn1c(SCc2nc3ccccc3[nH]2)nnc1-c1cnccn1 the results were DTT redox prof 1.1, L major viab 8.4, PfGluPho inh 66.8*, G6PDH counter -4.9, Diaphorase inh 5.1, Diaph act CS 0.9 and PfG6PD confirm 40.4.
`COc1ccc(NC(=O)c2ccc3[nH]c(C)c(C)c3c2)c(OC)c1` gave PfGluPho inh 61.5* and PfG6PD confirm -3.6.
For O=C(COC(=O)/C=C/c1ccccc1Cl)NC1CC1 the results were PfGluPho inh -3.8.
COc1ccccc1Nc1nnc(SCc2cc(=O)n3ccsc3n2)s1 was read as DTT redox prof -0.1, L major viab 10.8, PfGluPho inh 66.7*, G6PDH counter -9.3, Diaphorase inh 15.7, Diaph act CS 0.8 and PfG6PD confirm 40.2.
O=C(c1cc2ccccc2o1)N1CCN=C1SCc1cccnc1 was read as DTT redox prof 0.7, L major viab 5.5, PfGluPho inh 1.3, G6PDH counter 8.6, Diaphorase inh 9.4 and Diaph act CS 0.9.
Screening C=C(CN(C)C)C(=O)c1ccc(C)cc1C returned PfGluPho inh 67.7* and PfG6PD confirm 45.0.
For CCCCN(C(=O)c1ccc(C)o1)c1c(N)n(CC(C)C)c(=O)[nH]c1=O the results were PfGluPho inh 10.1.
O=c1c2ccccc2sn1-c1nccs1 was read as DTT redox prof -0.8, L major viab 11.0, PfGluPho inh 112.4*, G6PDH counter 1.7, Diaphorase inh 51.3*, Diaph act CS 0.5, PfG6PD confirm 114.6*, Diaph ctr 10uM -25.4 and Diaphorase 30uM -24.3.
For Nc1nonc1NC(=O)NN=C1CCCCC1 the results were DTT redox prof 0.0, L major viab -4.2, PfGluPho inh -25.1, G6PDH counter 4.6, Diaphorase inh 10.8 and Diaph act CS 0.9.
Screening COc1ccc(N(CC(=O)N/N=C/c2cc(Br)c(C)o2)S(=O)(=O)c2ccc(NC(C)=O)cc2)cc1 returned DTT redox prof -0.3, L major viab -3.9, PfGluPho inh 11.6 and G6PDH counter 14.4.
